Paper PMC9050161 (RSC Advances, 2020)

Legend:
CYP1A1 = CYP1A1 (Homo sapiens, UniProt P04798); experiment: Inhibition of CYP1A1; assay type: biochemical
How it was run: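 Recombinant human CYPs at 0.05 mg mL−1 protein, each with its probe substrate near Km: ethoxyresorufin 1 μM (CYP1A1), phenacetin 100 μM (CYP1A2), nifedipine 40 μM (CYP3A4, 3A5). Incubated at 37 °C without (control) or with test compound at 1, 10 and 100 μM. Supernatant analysed by UHPLC-TQD-MS; activity relative to control; triplicate.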

UGT2B7 = biological target: T1, UGT2B7 (Homo sapiens, UniProt P16662); experiment: Inhibition of UGT2B7; assay type: biochemical
T1 sequence (P16662 24-529): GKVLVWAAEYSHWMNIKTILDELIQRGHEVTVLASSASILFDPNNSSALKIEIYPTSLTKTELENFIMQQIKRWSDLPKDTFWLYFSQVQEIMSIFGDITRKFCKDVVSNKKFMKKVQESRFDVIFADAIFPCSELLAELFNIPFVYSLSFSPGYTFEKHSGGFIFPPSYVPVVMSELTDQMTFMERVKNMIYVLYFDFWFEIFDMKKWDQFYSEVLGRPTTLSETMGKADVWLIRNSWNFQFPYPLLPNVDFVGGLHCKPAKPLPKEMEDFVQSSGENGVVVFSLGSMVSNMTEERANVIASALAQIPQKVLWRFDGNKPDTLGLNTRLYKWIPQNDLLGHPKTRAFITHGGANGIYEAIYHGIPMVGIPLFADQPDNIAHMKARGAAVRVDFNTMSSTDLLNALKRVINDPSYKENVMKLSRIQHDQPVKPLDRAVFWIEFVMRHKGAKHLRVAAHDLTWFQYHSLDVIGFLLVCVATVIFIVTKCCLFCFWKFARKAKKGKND
How it was run: (§1)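 Recombinant human UGTs screened with probe substrates: β-estradiol for UGT1A1, propofol for 1A9, and 4-methylumbelliferone for 1A3, 1A6, 1A7, 1A8, 1A10, 2B4, 2B7, 2B10, 2B15 and 2B17. Incubated at 37 °C without (control) or with test compound at 1, 10 or 100 μM. Glucuronide formation measured relative to control; triplicate.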

MRP1 = MRP1 (Homo sapiens, UniProt P33527); experiment: M2 excretion in HeLa1A9 cells after shRNA knock-down of MRP1; assay type: cell-based; conditions: MRP1 partially silenced
How it was run: (§2)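 shRNA plasmid against BCRP, MRP1, MRP3 or MRP4 transfected into UGT1A9-expressing HeLa cells, then exposed to 5 μM test compound in HBSS. Medium sampled at 30–120 min with replacement; cells collected at 120 min. UHPLC gave extracellular and intracellular glucuronide, excretion rate, efflux clearance (excretion rate/intracellular concentration) and fraction metabolized (fmet), each compared with control. Triplicate.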

p110β = conditions: cited from earlier work
UGT1A9 = UGT1A9 (Homo sapiens, UniProt O60656); experiment: Inhibition of UGT1A9; assay type: biochemical
How it was run: as §1

UGT1A6 = UGT1A6 (Homo sapiens, UniProt P19224); experiment: Inhibition of UGT1A6; assay type: biochemical
UGT1A6, sequence (P19224 27-532): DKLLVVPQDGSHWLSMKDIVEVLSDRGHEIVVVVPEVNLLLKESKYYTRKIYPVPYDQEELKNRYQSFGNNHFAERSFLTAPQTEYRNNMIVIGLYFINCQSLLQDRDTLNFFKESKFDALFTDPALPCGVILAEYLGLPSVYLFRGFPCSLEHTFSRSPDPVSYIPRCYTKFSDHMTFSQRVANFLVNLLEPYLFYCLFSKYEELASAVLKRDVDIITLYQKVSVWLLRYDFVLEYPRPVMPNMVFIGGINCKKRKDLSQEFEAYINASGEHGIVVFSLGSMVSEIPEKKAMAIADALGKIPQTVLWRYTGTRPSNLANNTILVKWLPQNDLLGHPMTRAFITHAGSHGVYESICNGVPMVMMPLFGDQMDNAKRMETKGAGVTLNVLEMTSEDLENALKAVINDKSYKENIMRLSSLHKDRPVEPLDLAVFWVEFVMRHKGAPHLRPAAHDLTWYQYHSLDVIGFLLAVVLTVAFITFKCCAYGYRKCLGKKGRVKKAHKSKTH
How it was run: as §1

MRP4 = MRP4 (Homo sapiens, UniProt O15439); experiment: M2 excretion in HeLa1A9 cells after shRNA knock-down of MRP4; assay type: cell-based; conditions: MRP4 silencing
MRP4, sequence (O15439 whole entry): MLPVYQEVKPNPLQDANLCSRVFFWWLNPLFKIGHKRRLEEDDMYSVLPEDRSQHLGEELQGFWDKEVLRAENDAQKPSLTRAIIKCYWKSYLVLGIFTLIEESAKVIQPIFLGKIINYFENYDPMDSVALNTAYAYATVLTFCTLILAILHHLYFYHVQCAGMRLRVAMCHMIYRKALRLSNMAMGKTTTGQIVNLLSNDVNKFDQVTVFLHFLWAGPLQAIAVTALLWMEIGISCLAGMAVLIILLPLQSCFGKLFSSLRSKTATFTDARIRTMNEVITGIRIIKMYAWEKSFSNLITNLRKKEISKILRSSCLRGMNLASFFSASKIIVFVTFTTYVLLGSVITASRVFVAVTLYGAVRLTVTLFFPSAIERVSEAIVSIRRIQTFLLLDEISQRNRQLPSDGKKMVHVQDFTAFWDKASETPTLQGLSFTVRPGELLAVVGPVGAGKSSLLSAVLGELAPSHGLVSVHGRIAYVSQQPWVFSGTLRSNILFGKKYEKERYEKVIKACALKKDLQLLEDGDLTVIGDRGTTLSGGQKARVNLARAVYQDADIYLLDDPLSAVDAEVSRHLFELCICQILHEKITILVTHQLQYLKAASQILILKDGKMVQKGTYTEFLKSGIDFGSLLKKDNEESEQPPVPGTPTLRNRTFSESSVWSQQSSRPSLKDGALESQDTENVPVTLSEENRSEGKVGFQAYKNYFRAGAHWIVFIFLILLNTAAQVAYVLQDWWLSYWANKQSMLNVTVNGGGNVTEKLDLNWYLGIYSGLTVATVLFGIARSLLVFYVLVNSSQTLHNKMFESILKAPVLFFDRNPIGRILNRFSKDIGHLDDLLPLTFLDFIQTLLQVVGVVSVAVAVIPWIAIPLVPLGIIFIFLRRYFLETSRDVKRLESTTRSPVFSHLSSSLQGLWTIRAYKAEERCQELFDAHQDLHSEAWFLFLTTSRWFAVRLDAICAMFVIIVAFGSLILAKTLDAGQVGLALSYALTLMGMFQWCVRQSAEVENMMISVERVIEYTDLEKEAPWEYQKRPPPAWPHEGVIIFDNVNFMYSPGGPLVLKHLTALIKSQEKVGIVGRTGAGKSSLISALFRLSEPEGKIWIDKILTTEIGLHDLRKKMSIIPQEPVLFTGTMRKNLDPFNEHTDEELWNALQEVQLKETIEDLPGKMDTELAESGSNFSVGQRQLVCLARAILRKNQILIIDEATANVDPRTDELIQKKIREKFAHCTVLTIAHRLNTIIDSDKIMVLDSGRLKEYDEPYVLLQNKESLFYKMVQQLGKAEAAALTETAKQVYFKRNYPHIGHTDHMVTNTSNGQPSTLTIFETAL
How it was run: as §2

mice = conditions: cited from earlier work
UGT2B15 = UGT2B15 (Homo sapiens, UniProt P54855); experiment: Inhibition of UGT2B15; assay type: biochemical; conditions: PI-103 1, 10 and 100 μM
UGT2B15, sequence (P54855 24-530): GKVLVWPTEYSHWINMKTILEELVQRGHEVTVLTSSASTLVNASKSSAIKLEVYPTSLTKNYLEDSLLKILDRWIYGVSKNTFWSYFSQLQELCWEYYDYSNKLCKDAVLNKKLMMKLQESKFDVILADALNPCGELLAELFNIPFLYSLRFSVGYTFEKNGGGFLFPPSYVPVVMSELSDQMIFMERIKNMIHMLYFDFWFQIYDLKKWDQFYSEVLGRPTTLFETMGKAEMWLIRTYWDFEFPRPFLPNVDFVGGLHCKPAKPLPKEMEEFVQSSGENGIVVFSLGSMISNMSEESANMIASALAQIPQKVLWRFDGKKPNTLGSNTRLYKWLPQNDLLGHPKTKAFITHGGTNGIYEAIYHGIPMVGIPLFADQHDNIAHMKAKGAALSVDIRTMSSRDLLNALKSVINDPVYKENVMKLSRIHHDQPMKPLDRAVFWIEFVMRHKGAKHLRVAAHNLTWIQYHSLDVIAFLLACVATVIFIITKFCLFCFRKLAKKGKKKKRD
How it was run: as §1

CYP2E1 = CYP2E1 (Homo sapiens, UniProt P05181); experiment: Inhibition of CYP2E1; assay type: biochemical
CYP2E1, sequence (P05181 whole entry): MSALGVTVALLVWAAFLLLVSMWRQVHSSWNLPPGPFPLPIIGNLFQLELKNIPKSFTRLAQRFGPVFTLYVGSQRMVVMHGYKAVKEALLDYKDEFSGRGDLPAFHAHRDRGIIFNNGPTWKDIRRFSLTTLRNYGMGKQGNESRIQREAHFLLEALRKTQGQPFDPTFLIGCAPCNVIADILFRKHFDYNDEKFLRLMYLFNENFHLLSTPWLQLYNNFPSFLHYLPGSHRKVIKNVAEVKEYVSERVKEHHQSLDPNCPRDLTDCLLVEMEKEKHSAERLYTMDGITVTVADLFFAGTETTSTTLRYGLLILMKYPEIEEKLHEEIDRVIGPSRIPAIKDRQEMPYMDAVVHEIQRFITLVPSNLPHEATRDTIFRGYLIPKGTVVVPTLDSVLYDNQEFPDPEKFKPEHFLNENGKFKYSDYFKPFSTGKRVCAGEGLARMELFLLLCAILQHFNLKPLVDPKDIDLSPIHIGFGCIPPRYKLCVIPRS
How it was run: (§3)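 Recombinant human CYPs at 0.1 mg mL−1 protein, each with its probe substrate near Km: coumarin 100 μM (2A6), bupropion 100 μM (2B6), paclitaxel 60 μM (2C8), tolbutamide 200 μM (2C9), mephenytoin 100 μM (2C19), chlorzoxazone 200 μM (2E1). Incubated at 37 °C with or without test compound at 1, 10 or 100 μM. UHPLC-TQD-MS read-out; triplicate.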

UGT2B17 = UGT2B17 (Homo sapiens, UniProt O75795); experiment: Inhibition of UGT2B17; assay type: biochemical; conditions: PI-103 1, 10 and 100 μM
How it was run: as §1

CYP2A6 = CYP2A6 (Homo sapiens, UniProt P11509); experiment: Inhibition of CYP2A6; assay type: biochemical; conditions: PI-103 1, 10 and 100 μM
CYP2A6, sequence (P11509 whole entry): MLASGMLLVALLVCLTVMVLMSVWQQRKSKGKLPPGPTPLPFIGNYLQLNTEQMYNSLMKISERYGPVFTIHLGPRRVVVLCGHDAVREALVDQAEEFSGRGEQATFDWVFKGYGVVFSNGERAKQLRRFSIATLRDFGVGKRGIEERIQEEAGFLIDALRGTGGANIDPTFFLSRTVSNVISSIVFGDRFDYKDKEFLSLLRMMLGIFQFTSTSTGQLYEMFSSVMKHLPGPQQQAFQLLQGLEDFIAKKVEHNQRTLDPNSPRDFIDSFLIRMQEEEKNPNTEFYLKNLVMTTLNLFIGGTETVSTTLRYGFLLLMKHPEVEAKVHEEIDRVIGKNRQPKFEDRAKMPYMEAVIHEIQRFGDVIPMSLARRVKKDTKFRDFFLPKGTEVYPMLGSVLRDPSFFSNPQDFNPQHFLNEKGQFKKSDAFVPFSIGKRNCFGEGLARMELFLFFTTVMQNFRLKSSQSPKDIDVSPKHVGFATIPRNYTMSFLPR
How it was run: as §3

UGT1A3 = biological target: T2, UGT1A3 (Homo sapiens, UniProt P35503); experiment: Inhibition of UGT1A3; assay type: biochemical
T2 sequence (P35503 29-534): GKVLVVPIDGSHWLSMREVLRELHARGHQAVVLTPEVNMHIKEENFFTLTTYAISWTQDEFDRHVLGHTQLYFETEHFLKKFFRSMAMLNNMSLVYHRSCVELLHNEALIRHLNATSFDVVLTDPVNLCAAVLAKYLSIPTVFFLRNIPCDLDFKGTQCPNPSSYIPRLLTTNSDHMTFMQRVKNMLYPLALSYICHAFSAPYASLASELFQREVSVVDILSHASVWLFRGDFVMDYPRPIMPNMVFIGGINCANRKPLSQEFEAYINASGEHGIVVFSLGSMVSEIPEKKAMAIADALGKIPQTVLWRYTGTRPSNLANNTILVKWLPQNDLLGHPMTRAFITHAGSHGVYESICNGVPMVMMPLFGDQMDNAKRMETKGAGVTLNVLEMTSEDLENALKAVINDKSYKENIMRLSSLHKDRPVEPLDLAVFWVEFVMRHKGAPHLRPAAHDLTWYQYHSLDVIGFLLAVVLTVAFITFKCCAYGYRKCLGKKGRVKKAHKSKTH
How it was run: as §1

CYP2C19 = CYP2C19 (Homo sapiens, UniProt P33261); experiment: Inhibition of CYP2C19; assay type: biochemical
CYP2C19, sequence (P33261 whole entry): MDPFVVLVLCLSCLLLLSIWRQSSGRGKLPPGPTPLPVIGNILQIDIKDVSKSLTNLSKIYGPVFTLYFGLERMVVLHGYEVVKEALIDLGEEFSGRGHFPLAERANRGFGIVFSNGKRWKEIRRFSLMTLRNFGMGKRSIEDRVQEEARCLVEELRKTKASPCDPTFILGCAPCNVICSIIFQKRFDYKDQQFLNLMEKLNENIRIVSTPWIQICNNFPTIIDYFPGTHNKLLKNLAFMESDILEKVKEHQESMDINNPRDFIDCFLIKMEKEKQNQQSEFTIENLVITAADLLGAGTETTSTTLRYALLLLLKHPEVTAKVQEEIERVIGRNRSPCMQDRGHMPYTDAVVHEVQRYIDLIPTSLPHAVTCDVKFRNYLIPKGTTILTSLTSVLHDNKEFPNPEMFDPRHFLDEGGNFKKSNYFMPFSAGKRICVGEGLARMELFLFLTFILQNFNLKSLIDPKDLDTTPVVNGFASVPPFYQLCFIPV
How it was run: as §3

p110α = conditions: cited from earlier work
UGT1A8 = UGT1A8 (Homo sapiens, UniProt Q9HAW9); experiment: Inhibition of UGT1A8; assay type: biochemical; conditions: PI-103 1, 10 and 100 μM
UGT1A8, sequence (Q9HAW9 26-530): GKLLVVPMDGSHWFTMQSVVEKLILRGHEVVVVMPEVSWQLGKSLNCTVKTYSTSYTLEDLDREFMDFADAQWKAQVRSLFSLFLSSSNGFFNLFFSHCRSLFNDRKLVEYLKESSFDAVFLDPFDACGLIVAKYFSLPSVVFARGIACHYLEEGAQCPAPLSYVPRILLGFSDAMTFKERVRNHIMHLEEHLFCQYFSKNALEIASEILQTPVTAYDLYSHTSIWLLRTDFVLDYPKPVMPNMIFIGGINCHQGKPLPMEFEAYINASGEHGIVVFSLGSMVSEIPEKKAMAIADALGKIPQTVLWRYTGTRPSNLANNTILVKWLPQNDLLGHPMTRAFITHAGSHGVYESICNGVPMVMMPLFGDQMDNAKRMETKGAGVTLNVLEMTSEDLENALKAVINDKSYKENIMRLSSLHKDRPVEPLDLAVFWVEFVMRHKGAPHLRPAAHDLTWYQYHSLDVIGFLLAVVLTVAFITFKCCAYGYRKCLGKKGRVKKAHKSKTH
How it was run: as §1

HeLa cells = experiment: Toxicity of PI-103 in HeLa cells; assay type: cell-based, human; conditions: within the experimental concentrations (maximal 5 μM)

CYP1A1, sequence (P04798 whole entry): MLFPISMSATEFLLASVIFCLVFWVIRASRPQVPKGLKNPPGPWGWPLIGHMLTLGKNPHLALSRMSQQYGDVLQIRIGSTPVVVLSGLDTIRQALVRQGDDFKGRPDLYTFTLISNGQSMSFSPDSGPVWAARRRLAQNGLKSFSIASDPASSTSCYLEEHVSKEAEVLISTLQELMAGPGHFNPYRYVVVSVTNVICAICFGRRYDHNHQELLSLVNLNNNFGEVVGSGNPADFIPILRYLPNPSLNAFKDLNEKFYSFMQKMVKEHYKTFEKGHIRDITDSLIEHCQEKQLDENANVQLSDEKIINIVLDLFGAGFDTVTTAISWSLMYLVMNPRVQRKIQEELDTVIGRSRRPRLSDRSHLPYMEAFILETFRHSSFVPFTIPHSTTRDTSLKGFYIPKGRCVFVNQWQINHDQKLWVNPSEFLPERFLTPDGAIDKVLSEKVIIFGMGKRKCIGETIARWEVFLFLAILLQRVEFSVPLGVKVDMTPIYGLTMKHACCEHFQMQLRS

SMILES: Oc1cccc(-c2nc(N3CCOCC3)c3oc4ncccc4c3n2)c1 [PI-103]
- IC50 (CYP1A1): 16.8 ± 1.76 µM
- residual activity (CYP1A1; CYP1A1, 100 μM PI-103): 21.39 % of the negative control
- IC50 (UGT2B7): 1.59 ± 0.21 µM
- Ki (UGT2B7): 1.35 ± 0.15 µM
- Type of inhibition (UGT2B7; UGT2B7, 4-MU): Noncompetitive
- reduction in fmet value (MRP1): 29.2%
- IC50 (p110β): 0.088 µM
- IC50 (UGT1A9): 16.6 ± 1.29 µM
- IC50 (UGT1A6): 168 ± 15.3 µM
- decrease in fmet value of PI-103 (MRP4): 33.8%
- toxicity in mice (mice): little toxicity
- inhibitory effect (UGT2B15): negligible
- IC50 (CYP2E1): 0.33 ± 0.04 µM
- Ki (CYP2E1): 0.25 ± 0.01 µM
- residual activity (CYP2E1; CYP2E1, 100 μM PI-103): 13.69 % of the negative control
- Type of inhibition (CYP2E1; CYP2E1, chlorzoxazone): Noncompetitive
- inhibitory effect (UGT2B17): negligible
- inhibitory effect (CYP2A6): negligible or weak
- IC50 (UGT1A3): 6.89 ± 0.73 µM
- Ki (UGT1A3): 2.58 ± 0.84 µM
- Type of inhibition (UGT1A3; UGT1A3, 4-MU): Mixed-type
- α (UGT1A3; UGT1A3, 4-MU, mixed-type model (selected)): 2.97 ± 1.61
- IC50 (CYP2C19): 0.59 ± 0.06 µM
- Ki (CYP2C19): 0.53 ± 0.03 µM
- residual activity (CYP2C19; CYP2C19, 100 μM PI-103): 14.67 % of the negative control
- Type of inhibition (CYP2C19; CYP2C19, mephenytoin): Noncompetitive
- inhibitory effect (UGT1A8): negligible
- toxicity in HeLa cells (HeLa cells): no significant toxicities
